Reference: ChEMBL document CHEMBL1156767, “Indol-3-ylcycloalkyl ketones: effects of N1 substituted indole side chain variations on CB(2) cannabinoid receptor activity” (J Med Chem, 2010)

Columns and labels:
Cannabinoid receptor 1 [1] = target: T1, Cannabinoid receptor 1 (Homo sapiens, UniProt P21554); assay: Displacement of [3H]CP-55940 from human recombinant CB1 receptor expressed in CHO cells; assay type: cell-based
Cannabinoid receptor 2 [2] = target: T2, Cannabinoid receptor 2 (Homo sapiens, UniProt P34972); assay: Agonist activity at human recombinant CB2 receptor expressed in HEK293 cells coexpressing Galphaq/o5 assessed as calcium mobilization by FLIPR assay; assay type: functional, cell-based
Method in brief: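 HEK cells stably coexpressing human CB2 and chimeric Gαq/o5 were seeded at 75 000 cells/well the day before and loaded with no-wash calcium dye. Mean ± SEM, ≥3 experiments in duplicate.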

Homo sapiens = organism: Homo sapiens; assay: Selectivity ratio of Ki for human recombinant CB1 receptor to Ki for human recombinant CB2 receptor
Method in brief: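 Membranes were from HEK cells stably expressing human CB2 and CHO cells stably expressing human CB1. Competition was run against 0.5 nM [3H]CP-55,940 in 50 mM Tris-HCl pH 7.4, 2.5 mM EDTA, 5 mM MgCl2, 0.05% fatty-acid-free BSA, for 90 min at 30 °C, then filtered. Nonspecific binding was set with 10 μM unlabeled CP-55,940. Ki came from one-site fits. Mean ± SEM, ≥3 experiments in duplicate.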

Cannabinoid receptor 2 [3] = target: T3, Cannabinoid receptor 2 (Rattus norvegicus, UniProt Q9QZN9); assay: Agonist activity at rat CB2 receptor assessed as inhibition of forskolin-induced cAMP production by cell based assay; assay type: functional
T3 sequence (Q9QZN9 whole entry): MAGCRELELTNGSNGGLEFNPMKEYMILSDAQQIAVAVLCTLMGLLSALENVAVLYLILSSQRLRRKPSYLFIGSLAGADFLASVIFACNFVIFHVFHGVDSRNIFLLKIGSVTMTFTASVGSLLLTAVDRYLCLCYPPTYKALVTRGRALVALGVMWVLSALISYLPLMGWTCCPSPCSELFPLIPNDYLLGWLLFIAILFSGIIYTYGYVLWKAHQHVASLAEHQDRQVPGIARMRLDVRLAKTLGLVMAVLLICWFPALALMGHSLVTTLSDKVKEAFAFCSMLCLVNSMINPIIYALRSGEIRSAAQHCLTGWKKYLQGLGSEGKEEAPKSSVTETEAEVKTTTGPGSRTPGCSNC

Cannabinoid receptor 2 [4] = target: T2, Cannabinoid receptor 2; assay: Agonist activity at human recombinant CB2 receptor expressed in HEK293 cells assessed as inhibition of forskolin-induced cAMP production relative to CP-55940; assay type: functional, cell-based; set-up: scale not given: the % may be the effect or the level left
Method in brief: (§1)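 Cyclase assay on cell suspensions (HitHunter cAMP kit): varying test ligand concentrations or CP-55,940 positive control incubated 20 min at 37 °C with a fixed forskolin concentration (lower for rat CB2 than for human CB2 and rat CB1) in D-PBS with 0.01% BSA. Lysis buffer was then added and luminescence read. Response is given as percent of the CP-55,940 response.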

Cannabinoid receptor 2 [5] = target: T2, Cannabinoid receptor 2; assay: Agonist activity at human recombinant CB2 receptor expressed in HEK293 cells assessed as inhibition of forskolin-induced cAMP production; assay type: functional, cell-based
[6] = target: T4, Cannabinoid receptor 2 (Rattus norvegicus) (UniProt Q9QZN9); assay: Agonist activity at rat CB2 receptor assessed as inhibition of forskolin-induced cAMP production by cell based assay relative to CP-55940; assay type: functional; set-up: concentration or dose not given beside the values; method in brief: as §1
T4 sequence (whole entry): T3 sequence (Q9QZN9 whole entry)

Cannabinoid receptor 1 [7] = target: T1, Cannabinoid receptor 1; assay: Agonist activity at human recombinant CB1 receptor expressed in CHO cells assessed as inhibition of forskolin-induced cAMP production; assay type: functional, cell-based
Cannabinoid receptor 2 [8] = target: T2, Cannabinoid receptor 2; assay: Agonist activity at human recombinant CB2 receptor expressed in HEK293 cells coexpressing Galphaq/o5 assessed as calcium mobilization by FLIPR assay relative to CP-55940; assay type: functional, cell-based
Method in brief: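 HEK cells stably coexpressing human CB2 and chimeric Gαq/o5 were seeded at 75 000 cells/well the day before and loaded with no-wash calcium dye. […] Mean ± SEM, ≥3 experiments in duplicate.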

Cannabinoid receptor 2 [9] = target: T2, Cannabinoid receptor 2; assay: Displacement of [3H]CP-55940 from human recombinant CB2 receptor expressed in HEK293 cells; assay type: cell-based; details: read-out: Ki
[10] = target: Cannabinoid receptor 1 (Rattus norvegicus) (UniProt P20272); assay: Agonist activity at rat CB1 receptor assessed as inhibition of forskolin-induced cAMP production by cell based assay relative to CP-55940; assay type: functional; set-up: scale not given: the % may be the effect or the level left; method in brief: as §1
Cannabinoid receptor 1 [11] = target: Cannabinoid receptor 1 (Rattus norvegicus, UniProt P20272); assay: Agonist activity at rat CB1 receptor assessed as inhibition of forskolin-induced cAMP production by cell based assay; assay type: functional
Cannabinoid receptor 1 (Rattus norvegicus, UniProt P20272), sequence (P20272 whole entry): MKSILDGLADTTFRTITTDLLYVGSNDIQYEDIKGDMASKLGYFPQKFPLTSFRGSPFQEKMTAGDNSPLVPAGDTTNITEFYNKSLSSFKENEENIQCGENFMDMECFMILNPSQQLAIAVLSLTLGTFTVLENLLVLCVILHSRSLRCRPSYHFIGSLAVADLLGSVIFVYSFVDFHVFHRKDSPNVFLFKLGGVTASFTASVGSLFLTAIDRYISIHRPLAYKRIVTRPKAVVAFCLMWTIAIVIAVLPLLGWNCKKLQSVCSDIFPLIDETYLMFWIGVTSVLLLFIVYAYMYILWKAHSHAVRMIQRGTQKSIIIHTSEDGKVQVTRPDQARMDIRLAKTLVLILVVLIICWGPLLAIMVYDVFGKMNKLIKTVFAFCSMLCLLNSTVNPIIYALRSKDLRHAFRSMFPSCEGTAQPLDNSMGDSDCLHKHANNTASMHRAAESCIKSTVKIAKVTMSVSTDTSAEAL

Cannabinoid receptor 1 (Rattus norvegicus), sequence (P20272 whole entry): as above
T2 sequence (P34972 whole entry): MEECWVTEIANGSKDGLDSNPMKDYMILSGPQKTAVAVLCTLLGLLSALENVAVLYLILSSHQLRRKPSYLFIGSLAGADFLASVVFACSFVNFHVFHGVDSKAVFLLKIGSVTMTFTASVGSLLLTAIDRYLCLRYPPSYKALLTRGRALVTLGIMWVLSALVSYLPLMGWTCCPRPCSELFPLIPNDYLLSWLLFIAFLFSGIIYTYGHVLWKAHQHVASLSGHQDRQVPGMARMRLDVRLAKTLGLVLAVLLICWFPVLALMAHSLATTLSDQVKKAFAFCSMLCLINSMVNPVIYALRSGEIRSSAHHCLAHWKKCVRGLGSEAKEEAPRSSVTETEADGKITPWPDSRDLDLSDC
T1 sequence (P21554 whole entry): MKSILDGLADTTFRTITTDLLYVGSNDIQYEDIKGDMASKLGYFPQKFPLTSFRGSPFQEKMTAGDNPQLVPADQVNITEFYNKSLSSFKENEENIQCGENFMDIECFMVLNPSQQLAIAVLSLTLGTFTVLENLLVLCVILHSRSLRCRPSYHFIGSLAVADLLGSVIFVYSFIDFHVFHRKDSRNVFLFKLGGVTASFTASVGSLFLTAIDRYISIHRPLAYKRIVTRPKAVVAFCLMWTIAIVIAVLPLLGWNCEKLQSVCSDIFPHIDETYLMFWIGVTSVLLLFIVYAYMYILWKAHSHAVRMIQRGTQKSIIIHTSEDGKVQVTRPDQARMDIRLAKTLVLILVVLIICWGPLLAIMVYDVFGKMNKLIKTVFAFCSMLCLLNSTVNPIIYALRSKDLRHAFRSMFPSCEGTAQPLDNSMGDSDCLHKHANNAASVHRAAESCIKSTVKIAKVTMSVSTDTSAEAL

| SMILES | Ki (Cannabinoid receptor 1 [1]; read-out: Ki) [nM] | EC50 (Cannabinoid receptor 2 [2]) [nM] | Ratio Ki (Homo sapiens) | EC50 (Cannabinoid receptor 2 [3]) [nM] | Activity (Cannabinoid receptor 2 [4]) [%] | EC50 (Cannabinoid receptor 2 [5]) [nM] | Activity [6] [%] | EC50 (Cannabinoid receptor 1 [7]) [nM] | Activity (Cannabinoid receptor 2 [8]) [%] | Ki (Cannabinoid receptor 2 [9]) [nM] | Activity [10] [%] | EC50 (Cannabinoid receptor 1 [11]) [nM] | Ki (Cannabinoid receptor 1 [1]; read-out: pKi (converted)) [nM] |
| --- | --- | --- | --- | --- | --- | --- | --- | --- | --- | --- | --- | --- | --- |
| CC1(C)C(C(=O)c2cn(CCN3CCOC3=O)c3ccccc23)C1(C)C | 350 | 2 | 1940 | 0.07 | 114 | 0.97 | 99 | 3590 | 81 | 0.18 |  |  |  |
| Cc1c(C(=O)c2cccc3ccccc23)c2cccc3c2n1[C@H](CN1CCOCC1)CO3 |  |  |  |  |  |  | 46 |  |  |  | 108 |  |  |
| CC1(C)C(C(=O)c2cn(CCc3cccnc3)c3ccccc23)C1(C)C | > 10000 | 62 | > 500 |  |  |  |  |  | 78 | 20 |  |  |  |
| CC1(C)C(C(=O)c2cn(CCCC(F)(F)F)c3ccccc23)C1(C)C | 15 | 6 | 167 |  |  |  |  |  | 104 | 0.09 |  |  |  |
| CC1(C)C(C(=O)c2cn(CCc3ccsc3)c3ccccc23)C1(C)C | 148 | 70 | 82 |  |  |  |  |  | 108 | 1.8 |  |  |  |
| O=C(c1cn(CCN2CCOCC2)c2ccccc12)[C@@H]1CC12CCCCC2 | 3060 | 42 | 87 |  |  |  |  |  | 50 | 35 |  |  |  |
| CC1(C)C(C(=O)c2cn(CC3CCOCC3)c3ccccc23)C1(C)C |  |  |  | 0.17 | 103 | 2.7 | 93 |  |  |  | 91 |  |  |
| CC1(C)C(C(=O)c2cn(CC3OCCO3)c3ccccc23)C1(C)C | 280 | 7 | 280 |  |  |  |  |  | 133 | 1 |  |  |  |
| CC1(C)C(C(=O)c2cn(Cc3ccncc3)c3ccccc23)C1(C)C | 48 | 30 | 13 |  |  |  |  |  | 99 | 3.7 |  |  |  |
| CC1(C)C(C(=O)c2cn(Cc3cccnc3)c3ccccc23)C1(C)C | 2030 | 75 | 68 |  |  |  |  |  | 103 | 30 |  |  |  |
| CCCn1cc(C(=O)C2C(C)(C)C2(C)C)c2ccccc21 | 4300 | 36 | 467 |  |  |  |  |  | 114 | 9.2 |  |  |  |
| CC1(C(=O)c2cn(CC3CCOCC3)c3ccccc23)CC(F)(F)C1(F)F (stereo not drawn) | 1450 | 197 | 31 |  |  |  |  |  | 46 | 47 |  |  |  |
| CC1(C)C(C(=O)c2cn(CCN3CCOCC3)c3ccccc23)C1(C)C |  | 16 |  | 1.6 | 78 | 0.52 | 70 |  |  | 4.6 | 97 | 248 |  |
| O=C(c1cn(CCN2CCOCC2)c2ccccc12)C12CC3CC(CC1C3)C2 | > 10000 | 68 | > 435 |  |  |  |  |  | 66 | 23 |  |  |  |
| COC(=O)CCn1cc(C(=O)C2C(C)(C)C2(C)C)c2ccccc21 | 1830 | 17 | 631 |  |  |  |  |  | 109 | 2.9 |  |  |  |
| CC1(C)C(C(=O)c2cn(CCCCO)c3ccccc23)C1(C)C | > 5600 | 8 | > 2500 | 4.4 | 100 | 2.1 | 104 | 1880 | 105 | 2.2 | 113 | 2080 | > 5620 |
